Compound activity as filed in PubChem.
Rad51 HR inh – Rad51 (human) homologous recombination inhibition; hRad51 DNA strand exchange, fluorescence dequenching; inhibition, % at 10 µM; hit rate 0.085% among 200,000; Q06609;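 active means inhibition above 40% at the single screening dose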
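Material: Human Rad51 nucleoprotein filaments preassembled on unlabelled ssDNA | Also added: Labelled 47-mer dsDNA for strand exchange | Dosing: Single dose, 10 µM final compound | Schedule: 30-min compound preincubation and 15-min exchange, both room temperature | Technique: Fluorescence dequenching at 485/520 nm | Measure: Percent inhibition relative to plate controls and blanks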
p47phox inh – p47phox (human) inhibition; P14598; inhibition, % at 24.7 µM; hit rate 0.53% among 220,000; p47phox/p22phox peptide binding, fluorescence polarization, 2 h;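 active means inhibition above about 30%, limit read from the data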
Target sequence (P14598 whole entry, looked up): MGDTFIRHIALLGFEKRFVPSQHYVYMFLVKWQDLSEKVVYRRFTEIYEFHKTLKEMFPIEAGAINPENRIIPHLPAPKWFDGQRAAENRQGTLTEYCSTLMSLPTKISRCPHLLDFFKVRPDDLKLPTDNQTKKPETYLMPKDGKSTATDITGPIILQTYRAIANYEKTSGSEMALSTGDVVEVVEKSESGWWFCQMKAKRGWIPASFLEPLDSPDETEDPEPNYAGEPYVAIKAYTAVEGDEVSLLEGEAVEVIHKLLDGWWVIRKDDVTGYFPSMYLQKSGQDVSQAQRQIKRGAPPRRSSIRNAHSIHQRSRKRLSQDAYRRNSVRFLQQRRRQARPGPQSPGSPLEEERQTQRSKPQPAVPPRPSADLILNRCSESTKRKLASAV
MDM2 E3 inh – inhibitors of human Mdm2 E3 ubiquitin ligase; Q00987; cell-based MDM2 ubiquitination luciferase reporter, 2 h; 0 = plate control, 100 = twice control, blank-subtracted; signal enhancement, % at 5 µM; hit rate 0.11% among 210,000; AID 1230;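 active means signal enhancement of 30% or more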;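 further: luminescence tracks abundance of the self-degrading MDM2-luciferase fusion protein; higher signal means inhibition of MDM2 E3 ligase activity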
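test system = mammalian cells stably expressing self-ubiquitinating, self-degrading MDM2 E3–luciferase fusion | quantity = 2000 cells/well | incubation = cell settling 4 h, compound treatment 2 h, both 37 °C | signal = luminescence with SteadyLite reagent, 15 min at room temperature | evaluation = % enhancement relative to plate controls after blank subtraction | benchmarks = plate controls and plate blanks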
TbHK1 inh – blocks Trypanosoma brucei hexokinase 1 activity. recombinant TbHK1, G6PDH-coupled NADH A340. inhibition, % at 10 µM. hit rate 0.11% among 220,000;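 active means inhibition of 50% or more in the single-dose primary screen; inactive means inhibition below 50%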
G6PDH ctr – Leuconostoc glucose-6-phosphate dehydrogenase inhibition, counter-screen. hit rate 7% among 210. purified G6PDH, NADH absorbance, 1 h. shares compounds with TbHK1 inh. inhibition, % at 10 µM;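 active means at least 50% inhibition in the glucose-6-phosphate dehydrogenase coupled counterscreen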
TbHK1 confirm – T. brucei hexokinase 1 inhibition, rescreen; shares compounds with TbHK1 inh; recombinant TbHK1, G6PDH-coupled NADH A340 absorbance; inhibition, % at 10 µM; hit rate 10% among 210; AID 2560;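 active means inhibition of at least 50% in both of the two screening runs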
Of the large screens only hits and unclear results are named; the others gave an inactive call (follow-up assays come after a bar, where shown). Rows were chosen to be rich in hits. Some 0.75% of all compounds tested hit in one or more screens of this group.

COc1cccc(C2=NOC(C(=O)Nc3cc(OC)c(OC)c(OC)c3)C2)c1 (stereo not drawn)	TbHK1 inh 65 | G6PDH ctr inactive | TbHK1 confirm inactive
O=C1CCC(C(=O)NCCCn2ccnc2)N1 (stereo not drawn)	TbHK1 inh 58 | G6PDH ctr inactive | TbHK1 confirm inactive
CCOC(=O)c1c(C)oc2c1c(CN1CCN(C(=O)OCC)CC1)c(O)c1ccccc12	none (no result: Rad51 HR inh)
Cc1ccc(Nc2cc(=O)oc3ccccc23)c(C)c1	TbHK1 inh 55 | G6PDH ctr inactive | TbHK1 confirm inactive
COc1ccc2nc(N3C(=O)/C(=C/c4ccc(Cl)cc4)NC3=S)sc2c1	TbHK1 inh 50 | G6PDH ctr inactive | TbHK1 confirm inactive
Cc1nc2nc(-c3ccccc3)cc(=O)n2[nH]1	TbHK1 inh 55 | G6PDH ctr inactive | TbHK1 confirm inactive
C=CCNc1oc(-c2ccc(OCC)cc2)nc1C#N	none
COc1cc(NC(=O)c2ccnc(N)c2)cc(C(=O)Nc2cccc(C(F)(F)F)c2)c1	none
Cc1ccc2c(c1)c1c3n2CCN(C(=O)CN2CCN(C)CC2)C3CCC1 (stereo not drawn)	none
CCC(C)Sc1nc2c(c(=O)[nH]c(=O)n2C)n1C (stereo not drawn)	TbHK1 inh 50 | G6PDH ctr inactive | TbHK1 confirm inactive
CC(=O)N1CCc2cc(C(=O)CN3CCCCC3)ccc21	none (no result: Rad51 HR inh)
COc1cc(C#N)ccc1OCC(=O)Nc1cccc(S(=O)(=O)N2CCCC2)c1	none
O=c1c2ccccc2nc(/C=C/c2ccc([N+](=O)[O-])cc2)n1CCCO	none
COc1cc(-c2nnn(CC(=O)NC3CCS(=O)(=O)C3)n2)ccc1OCc1ccccc1 (stereo not drawn)	TbHK1 inh 66 | G6PDH ctr inactive | TbHK1 confirm inactive
COc1ccc2c(C)cc(SCC(=O)NCCN3C(=O)CSC3=O)nc2c1	none
CCOc1ccc(NC(N)=O)cc1	TbHK1 inh 60 | G6PDH ctr inactive | TbHK1 confirm inactive
CSc1nc(S(=O)(=O)c2ccc(C)cc2)c(Cl)s1	none
COc1ccc(CCCC(=O)N/N=C/c2cccc(OC)c2O)cc1C	TbHK1 inh 63 (no result: Rad51 HR inh) | G6PDH ctr inactive | TbHK1 confirm inactive
O=C1CCC(=O)N1c1nc2nc(-c3ccccc3)cc(=O)n2[nH]1	none
O=C(O)c1ccccc1C(=O)Nc1ccccc1	none
C#CCOCCOCCOCCNc1nc(N2CCN(C(=O)C([C@@H](C)CC)n3cc(C(N)Cc4ccc(O)cc4)nn3)CC2)nc(N2CCN(C(=O)[C@H](CCC(=O)O)n3cc(C(N)Cc4ccc(O)cc4)nn3)CC2)n1 (stereo partly drawn)	none (no result: MDM2 E3 inh)
NC(=O)C1CCN(C2CC(=O)N(c3cccc(F)c3)C2=O)CC1 (stereo not drawn)	TbHK1 inh 61 | G6PDH ctr inactive | TbHK1 confirm inactive
CC(=O)C1C(c2ccc(F)cc2)NC(=O)NC1(O)C(F)(F)F (stereo not drawn)	TbHK1 inh 51 (no result: Rad51 HR inh) | G6PDH ctr inactive | TbHK1 confirm inactive
COc1cccc(/C=N/NC(=O)C[n+]2ccccc2)c1O	none
CCN1C(=O)N(c2cccc3ccccc23)C(C)=CC1(C)C	none
COC(=O)c1ccccc1NC(=O)CCS(=O)(=O)c1ccc(Br)cc1	TbHK1 inh 62 | G6PDH ctr inactive | TbHK1 confirm 67
Cc1occc1-c1nnc(SCC(=O)N2CCOCC2)n1CCc1ccccc1	TbHK1 inh 54 | G6PDH ctr inactive | TbHK1 confirm inactive
O=C(CSc1ccccn1)NC1CCCC1	none
